The values below come from ChEMBL document CHEMBL1240433, “Design, synthesis, and antitubercular evaluation of novel series of 3-benzofuran-5-aryl-1-pyrazolyl-pyridylmethanone and 3-benzofuran-5-aryl-1-pyrazolylcarbonyl-4-oxo-naphthyridin analogs” (Eur J Med Chem, 2010).

SMILES strings stand for the structures. In brackets after ≈: the same amount, converted by molar mass.

The subject of the test is Mycobacterium tuberculosis. Put plainly: Antitubercular activity against multidrug-resistant Mycobacterium tuberculosis H37Rv after 6 weeks. Format: functional. A digest of the protocol:
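Lowenstein-Jensen slope assay. DMSO stocks of 250 and 10 µg/mL were each mixed 0.8 mL into 7.2 mL L.J. medium, then inspissated at 75-80 °C for 3 days. A loopful of culture was dispersed with glass beads in sterile water by vortexing for 2 min and streaked onto the slopes. DMSO-only and drug-free media served as controls. Bacterial counts were read after 6 weeks at 37 °C.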

By MIC is commonly meant the smallest concentration in the dilution series that meets the test's criterion for growth inhibition. Read a low MIC as inhibition by little substance. `CN(C)c1ccc(C2CC(c3cc4ccccc4o3)=NN2C(=O)c2ccncc2)cc1` (stereo not given) returned an MIC of 11.5 µg/mL (≈ 28 µM).
Next, `COc1ccc(C2CC(c3cc4ccccc4o3)=NN2C(=O)c2ccncc2)cc1` (stereo not given): 5.5 µg/mL (≈ 13.8 µM); `CCn1cc(C(=O)N2N=C(c3cc4ccccc4o3)CC2/C=C/c2ccccc2)c(=O)c2ccc(C)nc21` (stereo not given): 7.4 µg/mL (≈ 14.7 µM).
Take `CCn1cc(C(=O)N2N=C(c3cc4ccccc4o3)CC2c2ccccc2OC)c(=O)c2ccc(C)nc21` (stereo not given): the MIC came to 8.5 µg/mL (≈ 16.8 µM).
Next, `O=C(c1ccncc1)N1N=C(c2cc3ccccc3o2)CC1c1cccc([N+](=O)[O-])c1` (stereo not given): 6.9 µg/mL (≈ 16.7 µM); `CCn1cc(C(=O)N2N=C(c3cc4ccccc4o3)CC2c2ccccc2C(=O)O)c(=O)c2ccc(C)nc21` (stereo not given): 7.8 µg/mL (≈ 15 µM).
Consider `O=C(c1ccncc1)N1N=C(c2cc3ccccc3o2)CC1c1ccccc1` (stereo not given), for which the MIC worked out at 9.5 µg/mL (≈ 25.9 µM).
For `CCn1cc(C(=O)N2N=C(c3cc4ccccc4o3)CC2c2ccc(OC)cc2O)c(=O)c2ccc(C)nc21` (stereo not given), the MIC was 5.4 µg/mL (≈ 10.3 µM).
On to `O=C(c1ccncc1)N1N=C(c2cc3ccccc3o2)CC1/C=C/c1ccccc1` (stereo not given), for which the MIC was found to be 7.5 µg/mL (≈ 19.1 µM).
The result for `O=C(c1ccncc1)N1N=C(c2cc3ccccc3o2)CC1c1ccco1` (stereo not given) reads 10.4 µg/mL (≈ 29.1 µM).
Molecule `O=C(c1ccncc1)N1N=C(c2cc3ccccc3o2)CC1c1ccc(O)cc1` (stereo not given) had an MIC of 6.2 µg/mL (≈ 16.2 µM).
Next, `CCn1cc(C(=O)N2N=C(c3cc4ccccc4o3)CC2c2ccco2)c(=O)c2ccc(C)nc21` (stereo not given): 8.5 µg/mL (≈ 18.2 µM); `O=C(c1ccncc1)N1N=C(c2cc3ccccc3o2)CC1c1ccccc1O` (stereo not given): 6.2 µg/mL (≈ 16.2 µM); `CCn1cc(C(=O)N2N=C(c3cc4ccccc4o3)CC2c2ccc(Cl)cc2)c(=O)c2ccc(C)nc21` (stereo not given): 6.3 µg/mL (≈ 12.3 µM).
`CCn1cc(C(=O)N2N=C(c3cc4ccccc4o3)CC2c2ccccc2)c(=O)c2ccc(C)nc21` (stereo not given) had an MIC of 10.8 µg/mL (≈ 22.7 µM).
The molecule `CCn1cc(C(=O)N2N=C(c3cc4ccccc4o3)CC2c2ccccc2Cl)c(=O)c2ccc(C)nc21` (stereo not given) registered an MIC of 8.4 µg/mL (≈ 16.4 µM).
The result for `O=C(c1ccncc1)N1N=C(c2cc3ccccc3o2)CC1c1ccccc1[N+](=O)[O-]` (stereo not given) reads 7.5 µg/mL (≈ 18.2 µM).
In turn, `COc1ccccc1C1CC(c2cc3ccccc3o2)=NN1C(=O)c1ccncc1` (stereo not given) registered an MIC of 5.7 µg/mL (≈ 14.3 µM).
For `O=C(c1ccncc1)N1N=C(c2cc3ccccc3o2)CC1c1ccccc1Cl` (stereo not given), the lowest concentration to inhibit growth (MIC) was 9.5 µg/mL (≈ 23.6 µM).
Take `CCn1cc(C(=O)N2N=C(c3cc4ccccc4o3)CC2c2ccccc2[N+](=O)[O-])c(=O)c2ccc(C)nc21` (stereo not given): the MIC came to 3.6 µg/mL (≈ 6.9 µM).
Next, `CCn1cc(C(=O)N2N=C(c3cc4ccccc4o3)CC2c2ccccc2O)c(=O)c2ccc(C)nc21` (stereo not given): 6.4 µg/mL (≈ 13 µM).
The result for `NNC(=O)c1ccncc1` [ISONIAZID] reads 8.5 µg/mL (≈ 62 µM); that for `CCn1cc(C(=O)N2N=C(c3cc4ccccc4o3)CC2c2ccc(N(C)C)cc2)c(=O)c2ccc(C)nc21` (stereo not given), 10.6 µg/mL (≈ 20.4 µM).
Next, `CCn1cc(C(=O)N2N=C(c3cc4ccccc4o3)CC2c2ccc(OC)cc2)c(=O)c2ccc(C)nc21` (stereo not given): 8.5 µg/mL (≈ 16.8 µM); `O=C(O)c1ccccc1C1CC(c2cc3ccccc3o2)=NN1C(=O)c1ccncc1` (stereo not given): 3.2 µg/mL (≈ 7.78 µM); `CCn1cc(C(=O)N2N=C(c3cc4ccccc4o3)CC2c2cccc([N+](=O)[O-])c2)c(=O)c2ccc(C)nc21` (stereo not given): 3.7 µg/mL (≈ 7.09 µM).
`CCn1cc(C(=O)N2N=C(c3cc4ccccc4o3)CC2c2ccc(O)cc2)c(=O)c2ccc(C)nc21` (stereo not given) came in with an MIC of 3.8 µg/mL (≈ 7.72 µM).
The result for `COc1ccc(C2CC(c3cc4ccccc4o3)=NN2C(=O)c2ccncc2)c(O)c1` (stereo not given) reads 4.5 µg/mL (≈ 10.9 µM); that for `O=C(c1ccncc1)N1N=C(c2cc3ccccc3o2)CC1c1ccc(Cl)cc1` (stereo not given), 10.6 µg/mL (≈ 26.4 µM).
`CO[C@H]1/C=C/O[C@@]2(C)Oc3c(C)c(O)c4c(O)c(c(/C=N/N5CCN(C)CC5)c(O)c4c3C2=O)NC(=O)/C(C)=C\C=C\[C@H](C)[C@H](O)[C@@H](C)[C@@H](O)[C@@H](C)[C@H](OC(C)=O)[C@@H]1C` [RIFAMPIN] came in with a minimal inhibitory concentration (MIC) of 4.2 µg/mL (≈ 5.1 µM).
